# Assay results collected from several papers.
# Each line is one published result; the experiments were not run side by side.
# CHEK2: Serine/threonine-protein kinase Chk2 (CHEK2, Homo sapiens, UniProt O96017)
# SLC6A2: Sodium-dependent noradrenaline transporter (SLC6A2, Homo sapiens, UniProt P23975)
# MPO: Myeloperoxidase (MPO, Homo sapiens, UniProt P05164)
Structure (SMILES),target,assay,conditions,endpoint,value
COc1ccc2oc(-c3ccc4nc(N)oc4c3)c/c(=N\c3ccccc3NC(=O)CCN)c2c1,CHEK2,binding,1 µM,remaining binding,76%
Cc1cc(O)c(-c2ccc([C@@H](C)CN(C)C)cc2)c2c1[nH]c(=O)c1sccc12,"Peripheral plasma membrane protein CASK (CASK, Homo sapiens, UniProt O14936)","cell-free assay, inhibitor","0.1 µM, lysate",inhibition,3.12%
CCOC(=O)[C@@]12C[C@@H]1[C@@H](n1ccc3c(NCCCCc4ccccc4)nc(C#Cc4ccccc4)nc31)[C@H](O)[C@@H]2O,SLC6A2,"ligand displacement, radioligand",10 µM,inhibition,81%
CCCCC(=O)Nc1ccc(-c2ccc3ncn(CCC)c(=O)c3c2)cn1,CHEK2,"binding, competition with immobilised ligand",0.5 µM,remaining binding,96%
NC/C(=C\F)COc1cccc(Cn2c(=S)[nH]c(=O)c3[nH]cnc32)c1,MPO,"enzyme activity, inhibitor, fluorescence",3 µM,inhibition,99.7%
CCOC(=O)[C@@]12C[C@@H]1[C@@H](n1cnc3c(NCCCCc4ccccc4)nc(C#Cc4ccc(Cl)s4)nc31)[C@H](O)[C@@H]2O,SLC6A2,"ligand displacement, radioligand",10 µM,inhibition,3%
CC(C)OCCn1c(=S)[nH]c(=O)c2[nH]ccc21,MPO,"enzyme activity, inhibitor",0.156 µM,remaining activity,93.7%
CNC(=O)[C@@]12C[C@@H]1[C@@H](n1cnc3c(Nc4ccccc4)nc(C#Cc4ccc(Cl)s4)nc31)[C@H](O)[C@@H]2O,SLC6A2,"ligand displacement, radioligand",10 µM,inhibition,77%
C1=C/COCc2cc(ccc2OCCN2CCCC2)Nc2nccc(n2)-c2cccc(c2)COC/1,"Fibroblast growth factor receptor 1 (FGFR1, Homo sapiens, UniProt P11362)",binding,0.1 µM,remaining binding,88%
